Converted amounts (≈) assume the structure as drawn.

Assay [1] concerns Neutrophil. Nature of the assay: Anti-inflammatory activity in human neutrophils assessed as inhibition of fMLP/CB-induced superoxide anion generation by measuring superoxide dismutase SOD-inhibitable ferricytochrome c reduction incubated for 5 mins before fMLP/CB stimulation for 3 mins by spectrophotometry. Type of assay: functional, cell-based. A digest of the protocol: (§1)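 Same neutrophil preparation. Cells at 6 × 10^5/mL with 0.5 mg/mL ferricytochrome c and 1 mM Ca2+ were equilibrated 2 min at 37 °C and given compound or 0.1% DMSO for 5 min. Cytochalasin B (1 μg/mL) was added, then 100 nM fMLP. A550 was monitored continuously with stirring. Superoxide was calculated from the difference with versus without SOD (100 U/mL) using ε = 21.1/mM/10 mm. IC50 values are mean ± SD, n = 3.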

Assay [2] deals with Neutrophil. Nature of the assay: Anti-inflammatory activity in human neutrophils assessed as inhibition of fMLP/CB-induced elastase release at 10 ug/ml pre-incubated for 5 mins before fMLP/CB stimulation using MeO-Suc-Ala-Ala-Pro-Val-pnitroanilide as substrate. Type of assay: functional. The essentials:
(§2)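 Neutrophils were isolated by dextran sedimentation, Ficoll Hypaque centrifugation and hypotonic lysis of erythrocytes, then held in Ca2+-free HBSS pH 7.4 at 4 °C. Cells at 6 × 10^5/mL with 100 μM substrate were equilibrated 2 min at 37 °C and given compound or 0.1% DMSO vehicle for 5 min. They were activated with 100 nM fMLP plus 0.5 μg/mL cytochalasin B, and A405 was monitored continuously. Release is expressed as percent of the drug-free activated control. Mean ± SD.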

The subject of assay [3] is Neutrophil. As to the kind of experiment: Anti-inflammatory activity in human neutrophils assessed as inhibition of fMLP/CB-induced elastase release pre-incubated for 5 mins before fMLP/CB stimulation using MeO-Suc-Ala-Ala-Pro-Val-pnitroanilide as substrate. Type of assay: functional, cell-based. A digest of the protocol:
as §2

The test system of assay [4] is Neutrophil. Nature of the assay: Anti-inflammatory activity in human neutrophils assessed as inhibition of fMLP/CB-induced superoxide anion generation by measuring superoxide dismutase SOD-inhibitable ferricytochrome c reduction at 10 ug/ml incubated for 5 mins before fMLP/CB stimulation for 3 mins by spectrophotometry. Type of assay: functional. A digest of the protocol:
as §1

Broadly, the IC50 is the midpoint of a concentration-inhibition curve. One may read the inhibition as the drop in the measured response relative to a control, in per cent. As to `COc1cc(C[C@H]2COC(=O)[C@@H]2Cc2ccc(O)c(OC)c2)ccc1O` [MATAIRESINOL], the values for the concentration for half-maximal inhibition (IC50) in the assay on Neutrophil [1] and with Neutrophil [3] were 4.3 µg/mL (≈ 12 µM) and 7.3 µg/mL (≈ 20.4 µM), respectively. Besides, the inhibition entry in the assay with Neutrophil [1] and with Neutrophil [3] was “Dose-dependent effect” throughout. Further, the inhibition at 10 µg/mL in the assay with Neutrophil [2] and with Neutrophil [4] was more than 50% throughout.

As to `CNC(=O)c1cc(Oc2ccc(NC(=O)Nc3ccc(Cl)c(C(F)(F)F)c3)cc2)ccn1` [SORAFENIB], the IC50 in the assay with Neutrophil [1] came to 1.5 µg/mL (≈ 3.23 µM); in the assay with Neutrophil [3], 0.9 µg/mL (≈ 1.94 µM).

Turning to `CC(=O)O[C@H]1CC[C@]2(C)[C@H]3CCC4[C@@H]([C@]5(C)CC[C@@H](O)C(C)(C)O5)CC[C@@]4(C)[C@]3(C)CC[C@H]2C1(C)C` (stereo partly drawn), the 50% inhibitory concentration (IC50) in the assay with Neutrophil [1] and in the assay on Neutrophil [3] was more than 10 µg/mL in each case.

`COC1CC[C@@](C)([C@H]2CC[C@]3(C)[C@@H]2CC[C@@H]2[C@@]4(C)CCC(OC(C)=O)C(C)(C)[C@@H]4CC[C@]23C)O1` (stereo partly drawn): the half-maximal inhibitory concentration (IC50) in the assay on Neutrophil [1] and in the assay on Neutrophil [3] was more than 10 µg/mL each time.

`C/C(=C\C(=O)O)CC[C@@]1(C)[C@H](C)CC[C@]2(C)C(C(=O)O)=CCC[C@H]12`: the IC50 with Neutrophil [1] and in the assay on Neutrophil [3] was more than 10 µg/mL throughout.

With `COc1cc([C@H]2OC[C@H]3[C@@H]2CO[C@@H]3c2ccc(O)c(OC)c2)ccc1O`, in the assay on Neutrophil [1], the IC50 was determined as 1.3 µg/mL (≈ 3.63 µM) and the inhibition result was “Dose-dependent effect”. The IC50 in the assay on Neutrophil [3] is more than 10 µg/mL. Also, the inhibition at 10 µg/mL with Neutrophil [4] was more than 50%.

For `O=C(Cc1ccc(O)cc1)OC[C@H]1CC[C@@H]2C(C(=O)O)=CO[C@@H](O[C@@H]3O[C@H](CO)[C@@H](O)[C@H](O)[C@H]3O)[C@H]12`, the IC50 in the assay with Neutrophil [1] and in the assay with Neutrophil [3] was more than 10 µg/mL in each case.

In the case of `C=C1CCC2[C@@](C)(CO)CCC[C@]2(C)[C@H]1CC/C(C)=C/C(=O)O` (stereo partly drawn), in the assay on Neutrophil [1], the IC50 worked out at 7.4 µg/mL (≈ 23.1 µM) and the inhibition result is “Dose-dependent effect”. Besides, in the assay with Neutrophil [3], the IC50 is more than 10 µg/mL. Besides, the inhibition at 10 µg/mL in the assay with Neutrophil [4] was more than 50%.

With `COc1cc([C@H]2OC[C@H]3[C@@H]2CO[C@H]3c2ccc(OC)c(OC)c2)ccc1O` [PHILLYGENIN], in the assay on Neutrophil [1], the half-maximal inhibitory concentration (IC50) turned out to be 6.4 µg/mL (≈ 17.2 µM) and the inhibition result is “Dose-dependent effect”. For the same compound, the half-inhibitory concentration (IC50) with Neutrophil [3] is more than 10 µg/mL. Also, the inhibition at 10 µg/mL in the assay with Neutrophil [4] is more than 50%.

As to `C/C(=C\C(=O)O)CC[C@H]1C(CO)=CC[C@H]2[C@@](C)(CO)CCC[C@]12C`, the IC50 is 8.3 µg/mL (≈ 24.7 µM) in the assay with Neutrophil [1] and more than 10 µg/mL in the assay with Neutrophil [3]. Moreover, in the assay with Neutrophil [4], the inhibition at 10 µg/mL was more than 50%.

Regarding `C=C1CC[C@@H]2[C@](C)(CCC[C@@]2(C)C(=O)O)[C@H]1CC/C(C)=C\C(=O)O`, the IC50 in the assay on Neutrophil [1] and with Neutrophil [3] was more than 10 µg/mL each time.

Take `C[C@H]1[C@H](C)CC[C@]2(C(=O)O)CC[C@]3(C)C(=CC[C@@H]4[C@@]5(C)CC[C@H](O)C(C)(C)[C@@H]5CC[C@]43C)[C@H]12` [URSOLIC ACID]: the IC50 with Neutrophil [1] stood at 0.6 µg/mL (≈ 1.31 µM); with Neutrophil [3], 0.8 µg/mL (≈ 1.75 µM). Besides, the inhibition result in the assay on Neutrophil [1] and with Neutrophil [3] was “Dose-dependent effect” throughout. Besides, the inhibition at 10 µg/mL with Neutrophil [2] and in the assay with Neutrophil [4] was more than 50% in each case.

With `C=C1CC[C@H]2[C@@](C)(CO)CCC[C@]2(C)[C@H]1CC/C(C)=C\C(=O)O`, the IC50 in the assay on Neutrophil [1] was 2.5 µg/mL (≈ 7.8 µM); in the assay on Neutrophil [3], more than 10 µg/mL. In the assay on Neutrophil [4], the inhibition at 10 µg/mL is more than 50%.

For the compound `CC1=C(CC/C(C)=C/C(=O)O)[C@@]2(C)CCC[C@@](C)(CO)[C@@H]2CC1=O`, the concentration for half-maximal inhibition (IC50) in the assay on Neutrophil [1] and in the assay on Neutrophil [3] was more than 10 µg/mL in each case.

Regarding `C=C1CC[C@H]2[C@@](C)(COC=O)CCC[C@]2(C)[C@H]1CC/C(C)=C\C(=O)O`, the half-maximal inhibitory concentration (IC50) in the assay on Neutrophil [1] and with Neutrophil [3] was more than 10 µg/mL each time.

In the case of `C=C1CC[C@H]2C(C)(C)C(=O)CC[C@]2(C)[C@H]1CC/C(C)=C/C(=O)O`, the IC50 with Neutrophil [1] and in the assay on Neutrophil [3] was more than 10 µg/mL each time.

Regarding `CC(=O)OC1CC[C@]2(C)[C@H]3CC[C@@H]4[C@@H]([C@]5(C)CCC(=O)O5)CC[C@@]4(C)[C@]3(C)CC[C@H]2C1(C)C` (stereo partly drawn), the IC50 with Neutrophil [1] and in the assay on Neutrophil [3] was more than 10 µg/mL each time.

As for `C=C(C)[C@@H]1CC[C@]2(C(=O)O)CC[C@]3(C)C(CCC4[C@@]5(C)C[C@@H](O)[C@H](O)C(C)(C)C5CC[C@]43C)C12` (stereo partly drawn), the half-inhibitory concentration (IC50) amounted to 0.8 µg/mL (≈ 1.69 µM) in the assay on Neutrophil [1] and 1.9 µg/mL (≈ 4.02 µM) with Neutrophil [3]. The inhibition entry in the assay on Neutrophil [1] and with Neutrophil [3] was “Dose-dependent effect” in each case. In addition, the inhibition at 10 µg/mL with Neutrophil [2] and with Neutrophil [4] was more than 50% in each case.

As to `C=C1CC[C@H]2[C@](C)(CO)CCC[C@]2(C)[C@H]1CC/C(C)=C/C(=O)O`, the IC50 with Neutrophil [1] and with Neutrophil [3] was more than 10 µg/mL each time.

For `COc1cc([C@H]2OC[C@H]3[C@@H]2CO[C@H]3c2ccc(O)c(OC)c2)ccc1O` [PINORESINOL], in the assay on Neutrophil [1], the 50% inhibitory concentration (IC50) was 3.4 µg/mL (≈ 9.49 µM) and the inhibition entry is “Dose-dependent effect”. In the assay with Neutrophil [3], the IC50 is more than 10 µg/mL. In the assay with Neutrophil [4], the inhibition at 10 µg/mL is more than 50%.

Consider `CC(=O)O[C@H]1CC[C@]2(C)[C@H]3CCC4[C@@H]([C@@](C)(O)CCC=C(C)C)CC[C@@]4(C)[C@]3(C)CC[C@H]2C1(C)C` (stereo partly drawn), for which the IC50 in the assay on Neutrophil [1] and in the assay with Neutrophil [3] was more than 10 µg/mL each time.

`COc1ccc([C@H]2OC[C@@H]3C(=O)OC[C@@H]32)cc1OC`: the half-maximal inhibitory concentration (IC50) in the assay on Neutrophil [1] is 5.6 µg/mL (≈ 21.2 µM); in the assay with Neutrophil [3], more than 10 µg/mL. The inhibition result in the assay on Neutrophil [1] was “Dose-dependent effect”. In the assay with Neutrophil [4], the inhibition at 10 µg/mL was more than 50%.

As for `O=C1C=CC2(O)CC(=O)OC2C1` (stereo not drawn), the IC50 with Neutrophil [1] and in the assay with Neutrophil [3] was more than 10 µg/mL throughout.

Turning to `CC(=O)O[C@H]1CC[C@]2(C)[C@H]3CC=C4[C@@H]5CC(C)(C)CC[C@]5(C(=O)O)CC[C@@]4(C)[C@]3(C)CC[C@H]2C1(C)C` [ACETYL OLEANOLIC ACID], the IC50 with Neutrophil [1] and in the assay on Neutrophil [3] was more than 10 µg/mL in each case.

For the compound `C[C@@H]1O[C@@H](OC[C@H]2O[C@@H](OCCc3ccc(O)c(O)c3)[C@H](O)[C@@H](O)[C@@H]2OC(=O)/C=C/c2ccc(O)c(O)c2)[C@H](O)[C@H](O)[C@H]1O` [FORSYTHIASIDE], the IC50 in the assay on Neutrophil [1] was 1.4 µg/mL (≈ 2.24 µM); in the assay with Neutrophil [3], more than 10 µg/mL. Further, the inhibition result with Neutrophil [1] is “Dose-dependent effect”. Also, the inhibition at 10 µg/mL in the assay on Neutrophil [4] is more than 50%.

`COC(C)(C)/C=C/C[C@](C)(O)[C@H]1CC[C@]2(C)C1CC[C@@H]1[C@@]3(C)CC[C@H](OC(C)=O)C(C)(C)[C@@H]3CC[C@]12C` (stereo partly drawn): the IC50 in the assay with Neutrophil [1] and in the assay with Neutrophil [3] was more than 10 µg/mL each time.
